Key:
[1] = Cmax in healthy human plasma at 400 mg, po Bid for 1 week by LC-MS/MS analysis; type: ADME, organism-based; set-up: dose 400 mg, route oral
Summary of the method: (§1)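 Healthy volunteers (24–51 y) took raltegravir 400 mg twice daily for 1 week in a crossover with at least 3 days between arms, dosing ≥1 h before or 2 h after food. After a witnessed dose, blood was drawn at 1, 2, 4, 8 and 12 h, with meals from 1 h. Plasma was analysed by LC-MS-MS after acetonitrile precipitation, using noncompartmental linear-trapezoidal AUC and log10-transformed geometric means.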

[2] = Ctau in healthy human plasma at 400 mg, po Bid for 1 week by LC-MS/MS analysis; type: ADME, organism-based; settings: read-out: Ctau; summary of the method: as §1
[3] = Plasma concentration in healthy human at 400 mg, po Bid for 1 week measured 12 hrs post dose by LC-MS/MS analysis; type: ADME, organism-based; summary of the method: as §1
[4] = AUC (0 to12 hrs) in healthy human at 400 mg, po Bid for 1 week by LC-MS/MS analysis; type: ADME, organism-based; set-up: dose 400 mg, time < 12 hr, route oral; settings: plasma; summary of the method: as §1
[5] = AUC (0 to tau) in healthy human at 400 mg, po Bid for 1 week by LC-MS/MS analysis; type: ADME, organism-based; settings: plasma; summary of the method: as §1
Homo sapiens [6] = experiment: AUC (0 to tau) in human at 400 mg, po Bid coadministered with atazanavir 400 mg, po qd for 1 week by LC-MS/MS analysis; type: ADME, organism-based, Plasma; settings: in vivo, 168 h, in the assay text read “po qd” for “po Bid”
Summary of the method: (§2)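 Arm B of a crossover in healthy adults (24–51 y), separated from the other arm by at least 3 days. Subjects took raltegravir 400 mg plus atazanavir 400 mg once daily for 1 week in a semifasted state. Plasma was sampled over 24 h after a witnessed dose. Raltegravir was quantified by LC-MS-MS after acetonitrile protein precipitation, and the glucuronide by negative-mode SRM (m/z 619.1→316.0) with a d3 internal standard. Noncompartmental analysis used the linear trapezoidal rule.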

[7] = Drug level in healthy human urine at 400 mg, po Bid coadministered with atazanavir 400 mg, po qd for 1 week measured at 0-12 hrs post dose by LC-MS/MS analysis; type: ADME, organism-based; settings: in vivo, in the assay text read “po qd” for “po Bid”
Summary of the method: (§3)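 Steady state was reached after 1 week of once-daily raltegravir 400 mg with atazanavir 400 mg in healthy adults. All urine was collected over 24 h after the witnessed dose and combined into 2-h pools. Raltegravir and raltegravir-glucuronide were assayed by LC-MS-MS, and amounts excreted were summed for 0–12 h and 12–24 h.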

[8] = Drug level in healthy human urine at 400 mg, po Bid coadministered with atazanavir 400 mg, po qd for 1 week measured at 12 to 24 hrs post dose by LC-MS/MS analysis; type: ADME, organism-based; settings: in vivo, in the assay text read “po qd” for “po Bid”; summary of the method: as §3
[9] = Drug level in healthy human urine at 400 mg, po Bid for 1 week measured at 0-12 hrs post dose by LC-MS/MS analysis; type: ADME, organism-based; settings: in vivo
Summary of the method: (§4)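 Healthy volunteers took raltegravir 400 mg twice daily for 1 week. After the witnessed dose, all urine was collected over 12 h and pooled into 2-h aliquots, then frozen at −70°C. Raltegravir and its glucuronide were measured by LC-MS-MS, and amounts were summed over 0–12 h. Values are geometric means of log10-transformed data.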

[10] = Apparent total plasma clearance in healthy human at 400 mg, po Bid for 1 week by LC-MS/MS analysis; type: ADME, organism-based
Summary of the method: (§5)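 Raltegravir 400 mg was given twice daily for 1 week, with 12-h plasma and urine profiles measured by LC-MS-MS. Apparent oral clearance was dose/AUC over the dosing interval. Renal clearance was the amount excreted in urine divided by plasma AUC over the same interval. Fe/F was Ae/(dose/F), with F unknown.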

[11] = Renal clearance in healthy human at 400 mg, po Bid for 1 week by LC-MS/MS analysis; type: ADME, organism-based; settings: plasma, read-out: CL_renal; summary of the method: as §5
[12] = Apparent clearance of oral drug in healthy human assessed as drug excreted unchanged at 400 mg, po Bid for 1 week by LC-MS/MS analysis; type: ADME, organism-based; settings: in vivo, read-out: Fraction excreted unchanged; summary of the method: as §5
[13] = Apparent total plasma clearance in healthy human at 400 mg, po Bid coadministered with atazanavir 400 mg, po qd for 1 week by LC-MS/MS analysis; type: ADME, organism-based; settings: in the assay text read “po qd” for “po Bid”
Summary of the method: (§6)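 Once-daily raltegravir 400 mg with atazanavir 400 mg was given for 1 week, with plasma and urine collected over 24 h and assayed by LC-MS-MS. Clearances were computed noncompartmentally: CL/F = dose/AUC(τ), renal CL = urinary amount/plasma AUC over the same interval, and Fe/F = Ae/(dose/F).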

[14] = Renal clearance in healthy human at 400 mg, […] coadministered with atazanavir 400 mg, po qd for 1 week by LC-MS/MS analysis; type: ADME, organism-based; settings: plasma, read-out: CL_renal; summary of the method: as §6
[15] = Apparent clearance of oral drug in healthy human assessed as drug excreted unchanged at 400 mg, po […] coadministered with atazanavir 400 mg, po qd for 1 week by LC-MS/MS analysis; type: ADME, organism-based; settings: in vivo, read-out: Fraction excreted unchanged; summary of the method: as §6
Plasma [16] = experiment: Cmax in healthy human plasma assessed as raltegravir-glucoronide at 400 mg, po Bid for 1 week by LC-MS/MS analysis; type: ADME, organism-based; set-up: dose 400 mg, route oral; settings: in vivo, 168 h; summary of the method: as §1
Plasma [17] = experiment: Ctau in healthy human plasma assessed as raltegravir-glucoronide at 400 mg, po Bid for 1 week by LC-MS/MS analysis; type: ADME, organism-based; settings: in vivo, 168 h; summary of the method: as §1
Plasma [18] = experiment: Plasma concentration in healthy human assessed as raltegravir-glucoronide at 400 mg, po Bid for 1 week measured 12 hrs post dose by LC-MS/MS analysis; type: ADME, organism-based; settings: in vivo; summary of the method: as §1
Homo sapiens [19] = experiment: AUC (0 to12 hrs) in healthy human assessed as raltegravir-glucoronide at 400 mg, po Bid for 1 week by LC-MS/MS analysis; type: ADME, organism-based, Plasma; set-up: dose 400 mg, time < 12 hr, route oral; settings: in vivo, 12 h; summary of the method: as §1
Plasma [20] = experiment: Cmax in healthy human plasma assessed as raltegravir-glucoronide at 400 mg, […] coadministered with atazanavir 400 mg, po qd for 1 week by LC-MS/MS analysis; type: ADME, organism-based; set-up: dose 400 mg, route oral; settings: in vivo, 168 h; summary of the method: as §2
Plasma [21] = experiment: Ctau in healthy human plasma assessed as raltegravir-glucoronide at 400 mg, […] coadministered with atazanavir 400 mg, po qd for 1 week by LC-MS/MS analysis; type: ADME, organism-based; settings: in vivo, 168 h; summary of the method: as §2
Plasma [22] = experiment: Plasma concentration in healthy human assessed as raltegravir-glucoronide at 400 mg, po […] coadministered with atazanavir 400 mg, po qd for 1 week measured 12 hrs post dose by LC-MS/MS analysis; type: ADME, organism-based; settings: in vivo; summary of the method: as §2
[23] = Drug level in healthy human urine assessed as raltegravir-glucoronide at 400 mg, […] coadministered with atazanavir 400 mg, po qd for 1 week measured at 0-12 hrs post dose by LC-MS/MS analysis; type: ADME, organism-based; settings: in vivo; summary of the method: as §3
[24] = Drug level in healthy human urine assessed as raltegravir-glucoronide at 400 mg, […] coadministered with atazanavir 400 mg, po qd for 1 week measured at 12 to 24 hrs post dose by LC-MS/MS analysis; type: ADME, organism-based; settings: in vivo; summary of the method: as §3
Homo sapiens [25] = experiment: AUC (12 to 24 hrs) in healthy human assessed as raltegravir-glucoronide at 400 mg, po […] coadministered with atazanavir 400 mg, po qd for 1 week by LC-MS/MS analysis; type: ADME, organism-based, Plasma; set-up: time 12-24 hr, dose 400 mg, route oral; settings: in vivo; summary of the method: as §2
[26] = Drug level in healthy human urine assessed as raltegravir-glucoronide at 400 mg, po Bid for 1 week measured at 0-12 hrs post dose by LC-MS/MS analysis; type: ADME, organism-based; settings: in vivo; summary of the method: as §4
Plasma [27] = experiment: Renal clearance in healthy human assessed as raltegravir-glucoronide at 400 mg, po Bid for 1 week by LC-MS/MS analysis; type: ADME, organism-based; settings: in vivo, 168 h; summary of the method: as §5
Plasma [28] = experiment: Renal clearance in healthy human assessed as raltegravir-glucoronide at […] coadministered with atazanavir 400 mg, po qd for 1 week by LC-MS/MS analysis; type: ADME, organism-based; settings: in vivo, 168 h; summary of the method: as §6
[29] = Ratio of drug level to raltegravir-glucoronide level in healthy human urine at 400 mg, po Bid for 1 week by LC-MS/MS analysis; type: ADME, organism-based; settings: in vivo, 168 h; summary of the method: as §4
[30] = Ratio of drug level to raltegravir-glucoronide level in healthy human urine at 400 mg, po Bid coadministered with atazanavir 400 mg, po qd for 1 week by LC-MS/MS analysis; type: ADME, organism-based; settings: in vivo, 168 h, in the assay text read “po qd” for “po Bid”; summary of the method: as §3
[31] = Cmax in healthy human plasma at 400 mg, po qd coadministered with atazanavir 400 mg, po qd for 1 week by LC-MS/MS analysis
[32] = Ctau in healthy human plasma at 400 mg, po qd coadministered with atazanavir 400 mg, po qd for 1 week by LC-MS/MS analysis
[33] = AUC (0 to12 hrs) in healthy human at 400 mg, po qd coadministered with atazanavir 400 mg, po qd for 1 week by LC-MS/MS analysis; settings: plasma
[34] = AUC (12 to24 hrs) in healthy human at 400 mg, po qd coadministered with atazanavir 400 mg, po qd for 1 week by LC-MS/MS analysis; settings: plasma
[35] = Plasma concentration in healthy human at 400 mg, po qd coadministered with atazanavir 400 mg, po qd for 1 week measured 12 hrs post dose by LC-MS/MS analysis

Cmax [1]: 1020 ng/mL
concentration at 168 h [2]: 46 ng/mL
concentration at 12 h [3]: 46 ng/mL
AUC at 12 h [4]: 3530 ng·h/mL
AUC tau at 168 h [5]: 3530 ng·h/mL
AUC (Homo sapiens [6]): 6080 ng·h/mL
Drug uptake [7]: 10.81 mg
Drug uptake [8]: 0.41 mg
Drug uptake [9]: 11.66 mg
CL/F [10]: 1890 mL/min
CL renal at 168 h [11]: 55 mL/min
dose excreted at 168 h [12]: 2.9%
CL/F [13]: 1100 mL/min
CL renal at 168 h [14]: 39 mL/min
dose excreted at 168 h [15]: 3.5%
Cmax (Plasma [16]): 799 ng/mL
Ctau (Plasma [17]): 45 ng/mL
Cp (Plasma [18]): 45 ng/mL
AUC (Homo sapiens [19]): 3267 ng·h/mL
Cmax (Plasma [20]): 458 ng/mL
Ctau (Plasma [21]): 8 ng/mL
Cp (Plasma [22]): 41 ng/mL
Drug uptake [23]: 84.51 mg
Drug uptake [24]: 7.03 mg
AUC (Homo sapiens [25]): 342 ng·h/mL
Drug uptake [26]: 82.5 mg
CL_renal (Plasma [27]): 421 mL/min
CL_renal (Plasma [28]): 692 mL/min
Ratio [29]: 7.08
Ratio [30]: 7.81
Cmax [31]: 1400 ng/mL
concentration at 168 h [32]: 18 ng/mL
AUC at 12 h [33]: 4660 ng·h/mL
AUC [34]: 875 ng·h/mL
concentration at 12 h [35]: 69 ng/mL
Structure (SMILES): Cc1nnc(C(=O)NC(C)(C)c2nc(C(=O)NCc3ccc(F)cc3)c(O)c(=O)n2C)o1 [RALTEGRAVIR]

— ChEMBL document CHEMBL1671760, “Pharmacokinetics and pharmacogenomics of once-daily raltegravir and atazanavir in healthy volunteers” (Antimicrob Agents Chemother, 2010)
